Compound activity: PubChem BioAssay, several laboratories
Compounds with a hit are over-represented: about 4.6% of the library has one in this group of screens.
WT yeast gro inh: growth inhibition of WT strain, primary screen, mitochondrial fusion inhibitor project, WT and mutant strains, chemical genetic; mitochondrial fusion phenotypic screen; inhibition, % at 10 µM; actives 2.1% (n = 190,000); AID 1362, 2008; in the data active = inhibition above about 58%; tested in S. cerevisiae
Hck-Nef inh: inhibitors of Nef-activated human Hck kinase, primary screen, biochemical, Z-Lyte FRET, 384-well, Hck-YEEI. Recombinant Hck-YEEI plus Nef, Z-Lyte FRET kinase assay. inhibition, % at 20 µM. actives 0.68% (n = 220,000);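 active = Hck-Nef kinase inhibition above about 50%, limit read from the data; inactive = inhibition below that limit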
Target sequence (P08631 whole entry, looked up): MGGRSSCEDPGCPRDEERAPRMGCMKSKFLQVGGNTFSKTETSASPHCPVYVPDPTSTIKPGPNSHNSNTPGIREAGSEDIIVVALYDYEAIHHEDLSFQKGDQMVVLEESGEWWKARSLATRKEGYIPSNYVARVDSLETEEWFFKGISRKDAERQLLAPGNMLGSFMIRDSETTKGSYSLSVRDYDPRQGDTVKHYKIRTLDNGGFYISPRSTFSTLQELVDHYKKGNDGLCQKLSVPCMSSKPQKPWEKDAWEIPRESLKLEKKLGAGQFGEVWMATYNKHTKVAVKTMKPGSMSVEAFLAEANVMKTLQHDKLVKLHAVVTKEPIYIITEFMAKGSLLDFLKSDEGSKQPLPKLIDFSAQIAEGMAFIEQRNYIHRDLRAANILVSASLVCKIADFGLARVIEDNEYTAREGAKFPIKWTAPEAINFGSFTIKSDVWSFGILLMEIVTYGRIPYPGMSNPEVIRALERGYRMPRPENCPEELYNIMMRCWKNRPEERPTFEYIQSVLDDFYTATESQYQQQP
Calb biofilm kill: clotrimazole potentiators killing C. albicans biofilm, primary screen, 4-compound mixtures. actives 0.02% (n = 120,000). inhibition, % at 7.6 µM. C. albicans biofilm persisters + clotrimazole, fluorescence viability; primary screen in compound mixtures of four per well;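 also: compounds exposed to preformed 24 h biofilms for 48 h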
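Probe or stimulus – Clotrimazole 50 µg/mL co-treatment · System – C. albicans biofilms · Schedule – 24 h biofilm formation, then 48 h compound exposure, 37 °C · Evaluation – percent inhibition of biofilm viability · Technique – 2-h Alamar Blue fluorescence, 535/590 nm excitation/emission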
NCF1 inh: p47phox/p22phox peptide binding inhibitors, primary screen, biochemical, uHTS, NADPH oxidase regulatory subunit; Neutrophil cytosol factor 1 (Homo sapiens), P14598; fluorescence polarization, 2 h; inhibition, % at 24.7 µM; actives 0.53% (n = 220,000);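 active = inhibition above about 30%, limit read from the data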
Arbovirus inh: antivirals against arbovirus infection, primary screen, cell-based, full library, 10K replicate subset; actives 0.37% (n = 200,000); AID 1251, 2008; arbovirus infection cell-based antiviral screen; inhibition, % at 10 µM; in the data active = inhibition above about 30%
RAM network inh: inhibitors of the yeast RAM network, primary screen, dse1pr::URA3 reporter, 5-FOA selection; S. cerevisiae dse1pr::URA3 reporter, 5-FOA growth OD615, 2 d; analog-sensitive cbk1-as2 kinase mutant strain; actives 1.8% (n = 190,000); AID 868, 2007; inhibition, % at 50 µM;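 active = inhibition above a set limit, 3 SD over mean compound inhibition, cut at about 8.4% in these data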;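 also: inhibition rescues growth on 5-FOA so higher OD means more RAM inhibition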
Hck-Nef confirm: retest of Hck:Nef kinase inhibitor hits, confirmation, biochemical, Z-Lyte FRET, 384-well, p-Tyr peptide counterscreen. actives 28% (n = 1,300). AID 463188, 2010. Recombinant Hck-YEEI:Nef, Z-Lyte FRET kinase assay. calls only at 10 µM. shares compounds with Hck-Nef inh;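 active = average inhibition of at least 50%, with Z-scores no higher than 3 in both the phospho-tyrosine peptide and fluorescence counterscreens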
Of the large screens only hits and unclear results are named; the others gave an inactive call (follow-up assays come after a bar, where shown).

COC(=O)Cn1c(=NC(=O)c2cc(-c3cccs3)nc3ccccc23)sc2cc(S(N)(=O)=O)ccc21	none
COC(=O)c1ccc(C(=O)OC)c(NC(=O)CN(C)Cc2ccc(Cl)c(Cl)c2)c1	none
CC(C)(C)n1nc(-c2ccc(Cl)cc2)c2c(N)ncnc21	Hck-Nef inh 105 (no result: Calb biofilm kill) | Hck-Nef confirm active
COc1cc2c(cc1NC(=O)C(C)NCc1ccccc1)oc1ccccc12 (stereo not given)	WT yeast gro inh 68
N#C/C(=C/c1cccc([N+](=O)[O-])c1)C(=O)Nc1ccccc1O	none (no result: WT yeast gro inh, Arbovirus inh, RAM network inh)
COC(=O)C1=C(C)N(Cc2ccc(C)cc2)C(=O)/C1=C\c1ccc(O)c(OC)c1	none (no result: Calb biofilm kill)
N#Cc1ccc(Cl)cc1NC(=O)CSc1nc2nc(-c3cccs3)cc(C(F)(F)F)c2c(=O)[nH]1	Hck-Nef inh 67 (no result: WT yeast gro inh, Arbovirus inh, RAM network inh) | Hck-Nef confirm inactive
CC1CC(C)CN(S(=O)(=O)c2cc(C(=O)O)c(Cl)s2)C1 (stereo not given)	none
O=C(Nc1ccccc1)Nc1snnc1C(=O)Nc1cccc(O)c1	Hck-Nef inh 60, Arbovirus inh 48 | Hck-Nef confirm active
CCC1(CC)Cc2ccccc2C(=O)N1	none (no result: WT yeast gro inh, Arbovirus inh, RAM network inh)
CCOC(=O)COc1ccc(/C=C2/SC(=Nc3ccccc3)N(Cc3cccnc3)C2=O)cc1OC	Hck-Nef inh 71 (no result: Calb biofilm kill) | Hck-Nef confirm inactive
O=C(NC(=S)Nc1ccc(Cc2ccncc2)cc1)c1ccc(F)cc1	Hck-Nef inh 68 | Hck-Nef confirm inactive
Cc1ccc2oc(=O)n(CCOc3ccccc3C)c2c1	none
CC1(CC(=O)N/N=C/c2ccc(-c3cccc(C(F)(F)F)c3)o2)OCCO1	none
O=C(Nc1cc(S(=O)(=O)N2CCCCC2)ccc1O)c1ccccc1NS(=O)(=O)c1ccc(F)cc1	none
CC(OC(=O)CCN1C(=O)c2cccc([N+](=O)[O-])c2C1=O)C(=O)Nc1cc(Cl)cc(Cl)c1 (stereo not given)	none
Cc1nc(Cl)c(C(=O)NC(=O)Nc2cccc(C(F)(F)F)c2)c(C)c1[N+](=O)[O-]	none
COc1ccc(CCn2c(SCC(=O)Nc3cc(C)on3)nc3ccsc3c2=O)cc1OC	Hck-Nef inh 65, NCF1 inh 49 (no result: Calb biofilm kill) | Hck-Nef confirm inactive
O=c1c2[nH]c3ccccc3c2ncn1CCC1=CCCCC1	none (no result: Calb biofilm kill)
Cc1cn(-c2cc(C(=O)Nc3ccc(C)c(NC(=O)C(=O)c4c[nH]c5ccccc45)c3)cc(C(F)(F)F)c2)cn1	Hck-Nef inh 55 (no result: WT yeast gro inh, Arbovirus inh, RAM network inh) | Hck-Nef confirm inactive
CC(NC(=O)Nn1cnnc1)(C(F)(F)F)C(F)(F)F	none (no result: Calb biofilm kill)
CN=c1scc(-c2ccccc2F)n1/N=C/c1ccc(O)c(O)c1O	Hck-Nef inh 122 | Hck-Nef confirm inactive
Cc1[nH]ccc(=O)c1OCc1ccc(Cl)cc1	none (no result: Calb biofilm kill)
O=C(Nc1cccc(S(=O)(=O)NC2=NCCCCC2)c1)c1cc(-c2ccco2)nc2ccccc12	Hck-Nef inh 93 (no result: WT yeast gro inh, Arbovirus inh, RAM network inh) | Hck-Nef confirm active
COc1ccc(-c2cc(=O)oc3cc(OCC(=O)c4cccc([N+](=O)[O-])c4)ccc23)cc1	Hck-Nef inh 80, NCF1 inh 64 | Hck-Nef confirm inactive
CCc1nc(SCc2ccc(F)cc2)[nH]c(=O)c1C#N	Arbovirus inh 40
CCC(Sc1nc2ccc(N)cc2s1)C(=O)Nc1nccs1 (stereo not given)	none (no result: Calb biofilm kill)
Cc1cccc(C)c1OCC(=O)NNC(=O)Nc1ccc(Cl)cc1	none (no result: Calb biofilm kill)
CSc1nc(N(C)C)nc(N2CC(=O)N(CCNS(=O)(=O)c3ccc(C)cc3)C2=N)n1	none
CCCC(=O)n1nc(-c2cccnc2)nc1NCc1ccccc1	none
Cc1cccc(Nc2sc(C(=O)c3cc4cc(Cl)ccc4o3)c(N)c2C#N)c1	Hck-Nef inh 56 (no result: WT yeast gro inh, Arbovirus inh, RAM network inh) | Hck-Nef confirm inactive
CCN1/C(=C/C(C)=C/c2sc3ccccc3[n+]2CC)Sc2ccccc21	none
CC(C)(C)n1nc(-c2ccc(F)cc2)c2c(N)ncnc21	Hck-Nef inh 109 (no result: Calb biofilm kill) | Hck-Nef confirm active
CCN1/C(=C\C=C(C(C)=O)C(C)=O)Sc2ccccc21	none
O=C(/C=C/c1ccc(Cl)cc1Cl)N(Cc1ccccc1)C1CCS(=O)(=O)C1 (stereo not given)	none
Cc1ccc(NC(=O)C(C)N=C2NS(=O)(=O)c3ccccc32)cc1F (stereo not given)	none (no result: WT yeast gro inh, Arbovirus inh, RAM network inh)
c1ccc(-c2oc3ncnc(NCCCN4CCOCC4)c3c2-c2ccccc2)cc1	Hck-Nef inh 61 (no result: Calb biofilm kill) | Hck-Nef confirm active
